Assay results as given in PMC8482496 (ACS Omega, 2021).

Assays:
S. aureus ThrRS = molecular target: T1, S. aureus ThrRS (Staphylococcus aureus, UniProt Q2FXP7); experiment: In vitro aminoacylation assay; type: biochemical; settings: read-out: inhibition of S. aureus ThrRS
T1 sequence (Q2FXP7 1-645): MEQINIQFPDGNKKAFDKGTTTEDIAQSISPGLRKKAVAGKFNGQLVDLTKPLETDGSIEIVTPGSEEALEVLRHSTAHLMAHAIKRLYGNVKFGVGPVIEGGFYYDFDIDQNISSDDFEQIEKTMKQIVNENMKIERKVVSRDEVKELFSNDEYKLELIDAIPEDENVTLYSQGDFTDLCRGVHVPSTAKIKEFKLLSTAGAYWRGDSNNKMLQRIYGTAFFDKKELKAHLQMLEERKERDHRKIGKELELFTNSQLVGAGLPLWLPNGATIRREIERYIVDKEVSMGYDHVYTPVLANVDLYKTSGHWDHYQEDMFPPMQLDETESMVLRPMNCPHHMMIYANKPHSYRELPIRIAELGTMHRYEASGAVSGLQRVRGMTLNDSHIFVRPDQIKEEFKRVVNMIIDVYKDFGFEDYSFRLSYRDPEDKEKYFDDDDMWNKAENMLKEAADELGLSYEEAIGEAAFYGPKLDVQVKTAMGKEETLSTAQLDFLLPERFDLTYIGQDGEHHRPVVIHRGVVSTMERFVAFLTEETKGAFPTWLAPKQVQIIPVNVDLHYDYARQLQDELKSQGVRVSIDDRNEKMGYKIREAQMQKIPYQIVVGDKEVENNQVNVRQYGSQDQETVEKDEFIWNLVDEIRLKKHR
Method in brief: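 S. aureus ThrRS expressed in E. coli BL21(DE3)pLysS (0.25 mM IPTG, 3 h, 37 °C), purified on DEAE then heparin columns. Started with 10 mM ATP; 10 min, 37 °C; TCA-precipitated on filters, scintillation-counted; at least duplicates.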

HEK293 cells = experiment: MTT assay, cytotoxicity; type: cell-based, human; settings: at a concentration of 100 μM; 72 h
Method in brief: (§1)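 HEK293 cells kept in DMEM with 10% FBS plus penicillin/streptomycin, 37 °C, 5% CO2. Seeded at 2 × 10^5 cells/mL and grown 24 h, then exposed 72 h to test compound in DMSO (final DMSO below 0.5%) at various concentrations. MTT (5 mg/mL solution) added for 4 h; formazan dissolved in DMSO, A540 read; viability expressed as percent of untreated control cells.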

MTT assay, cytotoxicity = type: cell-based, human; settings: human, HEK293 cells
Method in brief: as §1

**Q.** Which inhibition at 100 µM (S. aureus ThrRS) does the source give for `COc1ccc(C(=O)CSc2nc3ccc([N+](=O)[O-])cc3s2)cc1` [compound 1, 1-(4-methoxy-phenyl)-2-(6-nitro-benzothiazol-2-ylsulfanyl)-ethanone] here?
**A.** 88.5%

**Q.** And the “cytotoxicity toward HEK293” value (HEK293 cells)?
**A.** not cytotoxic

**Q.** Which inhibition at 100 µM (S. aureus ThrRS) does the source give for `Cc1ccc([N+](=O)[O-])cc1NC(=O)COc1ccccc1C(C)(C)C` [compound 2, 2-(2-tert-butyl-phenoxy)-N-(2-methyl-5-nitro-phenyl)-acetamide] here?
**A.** 85.6%

**Q.** What about the “cytotoxicity toward HEK293” value (HEK293 cells) of the same molecule?
**A.** not cytotoxic

**Q.** With `CCOC(=O)c1c(-c2ccc(Cl)cc2)csc1NC(=O)CN1CC(C)OC(C)C1` (stereo not drawn) [compound 8, 4-(4-chloro-phenyl)-2-[2-(2,6-dimethyl-morpholin-4-yl)-acetylamino]-thiophene-3-carboxylic acid ethyl ester] as the molecule, how does the inhibition at 100 µM (S. aureus ThrRS) read?
**A.** 78.3%

**Q.** And the “cytotoxicity toward HEK293” value (HEK293 cells)?
**A.** not cytotoxic

**Q.** For `Cc1cc(I)ccc1N1C(=O)CC(Sc2ncccc2C(=O)O)C1=O` (stereo not drawn) [compound 11, 2-[1-(4-iodo-2-methyl-phenyl)-2,5-dioxo-pyrrolidin-3-ylsulfanyl]-nicotinic acid], which inhibition at 100 µM (S. aureus ThrRS) is on record?
**A.** 78.6%

**Q.** What about the EC50 at 72 h (MTT assay, cytotoxicity) of the same molecule?
**A.** > 100 µM

**Q.** And the “decrease of the growth of HEK293 cells” value (HEK293 cells)?
**A.** 30%
